UHRF1 MBD2 ctr: UHRF1 methylated DNA binding inhibitors, primary screen, counter-screen for MBD2 inhibitor project, biochemical, TR-FRET, human UHRF1, single concentration. UHRF1 binding to methylated oligo. actives 0.75% (n = 370,000). inhibition, % at 4.4 µM. E3 ubiquitin-protein ligase UHRF1 (Homo sapiens), Q96T88; in the data active means inhibition above about 21%;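 further: UHRF1 SRA domain binding a hemimethylated CpG hairpin DNA probe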
Target sequence (Q96T88 whole entry, looked up, the tested form may be a part): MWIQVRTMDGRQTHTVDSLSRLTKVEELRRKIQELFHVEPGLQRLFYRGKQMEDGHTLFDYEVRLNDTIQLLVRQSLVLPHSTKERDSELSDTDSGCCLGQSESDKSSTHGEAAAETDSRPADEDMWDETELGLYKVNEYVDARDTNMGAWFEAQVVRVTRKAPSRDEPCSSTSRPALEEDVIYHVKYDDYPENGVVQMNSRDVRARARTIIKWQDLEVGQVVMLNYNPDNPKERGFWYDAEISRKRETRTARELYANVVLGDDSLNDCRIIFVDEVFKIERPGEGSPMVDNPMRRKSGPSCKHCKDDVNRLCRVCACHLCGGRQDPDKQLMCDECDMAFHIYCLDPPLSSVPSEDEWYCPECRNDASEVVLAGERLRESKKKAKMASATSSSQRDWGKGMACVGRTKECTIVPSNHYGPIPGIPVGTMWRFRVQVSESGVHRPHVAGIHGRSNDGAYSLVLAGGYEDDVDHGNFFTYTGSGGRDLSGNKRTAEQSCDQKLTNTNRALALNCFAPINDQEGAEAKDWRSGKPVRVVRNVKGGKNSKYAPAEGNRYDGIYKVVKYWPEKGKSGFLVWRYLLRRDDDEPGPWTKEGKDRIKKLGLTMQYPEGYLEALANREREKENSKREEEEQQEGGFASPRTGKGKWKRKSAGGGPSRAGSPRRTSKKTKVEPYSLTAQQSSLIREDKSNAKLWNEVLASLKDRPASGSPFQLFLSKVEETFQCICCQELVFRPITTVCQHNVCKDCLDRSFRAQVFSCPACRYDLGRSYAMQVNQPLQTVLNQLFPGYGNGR
TDP2 inh: human TDP2 enzyme inhibitors, primary screen, biochemical, epi absorbance, recombinant enzyme; AID 720702, 2013; Tyrosyl-DNA phosphodiesterase 2 (Homo sapiens), O95551; actives 0.34% (n = 370,000); T5PNP hydrolysis, p-nitrophenol absorbance 415 nm; inhibition, % at 12.8 µM;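 active means inhibition above the mean of all tested compounds plus 3 SD, set per campaign, cut at about 25% in these data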
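System – recombinant human TDP2 · Quantity – TDP2 enzyme at 120 nM final · Doses – single concentration, 12.8 µM nominal, with 1% DMSO · Incubation – 2 h at 37 °C · Measured by – epi absorbance of p-nitrophenol freed from T5PNP by hydrolysis · Read-out – % inhibition relative to enzyme-containing and enzyme-free wells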
Rin1-Abl PPI inh: inhibitors of Rin1-Abl protein binding, primary screen, biochemical, TR-FRET | AID 588664, 2011 | actives 0.4% (n = 360,000) | inhibition, % at 7.35 µM; in the data active means inhibition above about 5%, passing the limit was not always enough
MBD2 inh: inhibitors of MBD2 binding to methylated DNA, primary screen, biochemical, TR-FRET, DNA-binding domain, human; Methyl-CpG-binding domain protein 2 (Homo sapiens), Q9UBB5; MBD2 binding to methylated oligonucleotide; inhibition, % at 4.4 µM; actives 0.31% (n = 370,000); in the data active means inhibition above about 13%
LEDGF integ inh: blockers of LEDGF/p75-dependent integrase strand transfer – biochemical, TR-FRET, high throughput, primary screen | TR-FRET IN-LEDGF/p75 DNA integration, Eu/Cy5 | actives 0.64% (n = 370,000) | inhibition, % at 3.7 µM | AID 743269, 2014 | HIV-1 integrase (with human LEDGF/p75);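 active means inhibition above the screen-wide mean plus 3 SD, cut at about 13% in these data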;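 further: signal is the Cy5 over europium emission ratio at 671 and 618 nm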
Rin1 Abl conf: Rin1-Abl binding inhibitor retest, confirmation, biochemical, TR-FRET; shares compounds with Rin1-Abl PPI inh; purified proteins; inhibition, % at 7.35 µM; actives 49% (n = 1,300)
GFP quench: GFP fluorescence inhibitors and quenchers, artefact control for Rin1-Abl interaction inhibitor project, biochemical; AID 602125, 2011; actives 8.5% (n = 1,300); inhibition, % at 6.75 µM; shares compounds with Rin1-Abl PPI inh; inhibitors/quenchers counterscreen;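 further: ABL1-eGFP fusion protein alone without its partner RIN1-SBP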
GFP quench dose: GFP fluorescence inhibitors and quenchers, dose response, artefact control for Rin1-Abl interaction inhibitor project, biochemical. shares compounds with Rin1-Abl PPI inh. GFP fluorescence interference/quenching counterscreen. IC50, µM. 230 tested, under 10 active; call rule not given here;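 further: ABL1-eGFP fusion protein alone without its RIN1 binding partner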
Each line names hits and unclear results; the compound was inactive in the other large screens (follow-up assays come after a bar, where shown). Most compounds without a hit are left out; they make up all but 1.9% or so of the library. Unless noted, no stated cut-off is given here; in the data, active means inhibition above about 6.5%; inactive means the rest.

CN(Cc1ccccc1)C(=O)CN(c1ccccc1Cl)S(C)(=O)=O	none
COC(=O)C1=C(C)OC(N)=C(C#N)C1c1ccc(OC)c(OC)c1OC (configuration not stated)	none
CCOC(=O)c1ccccc1NC(=O)c1cccc([N+](=O)[O-])c1	Rin1-Abl PPI inh 9.8 | Rin1 Abl conf inactive | GFP quench inactive
COc1ccc(NC(=S)N2CCN(C/C=C/c3ccccc3)CC2)cc1	Rin1-Abl PPI inh 9.3 | Rin1 Abl conf inactive | GFP quench inactive
OCCOCCN1CCN(C2=Nc3ccccc3Sc3ccccc32)CC1	none
O=C(NCCN1CCC(Cc2ccccc2)CC1)C1CCCN(S(=O)(=O)c2ccccc2[N+](=O)[O-])C1 (configuration not stated)	none (no result: Rin1-Abl PPI inh)
Cc1ccc(N2CC(C(=O)Nc3ccc(C)c(S(=O)(=O)N(C)C)c3)CC2=O)cc1 (configuration not stated)	none
Nc1nnc(CCCCc2cccs2)o1	Rin1-Abl PPI inh 7.6 | Rin1 Abl conf inactive | GFP quench inactive
COc1ccc(N(C(=O)c2snc(C(N)=O)c2N)C(C(=O)NCc2ccccc2)c2ccc(F)cc2)c(OC)c1 (configuration not stated)	Rin1-Abl PPI inh 9.9 | Rin1 Abl conf 11 | GFP quench inactive
COc1ccc(C2C(C(=O)N3CCN(c4ccccn4)CC3)CCC(=O)N2c2ccc(OC)cc2)cc1 (configuration not stated)	Rin1-Abl PPI inh 7.5 | Rin1 Abl conf inactive | GFP quench inactive
Cc1c(F)cccc1NS(=O)(=O)c1ccc2c(c1)c(=O)n(C)c(=O)n2C	Rin1-Abl PPI inh 10 | Rin1 Abl conf inactive | GFP quench inactive
COc1ccccc1N(C(=O)c1snc(C(N)=O)c1N)C(C(=O)NCc1ccccc1)c1ccc(O)cc1 (configuration not stated)	Rin1-Abl PPI inh 22 | Rin1 Abl conf 23 | GFP quench inactive | GFP quench dose inactive
Cc1ccc(-n2c(SCC(=O)N3CCCc4ccccc43)nnc2-c2cccnc2)c(C)c1	Rin1-Abl PPI inh 8.7 | Rin1 Abl conf 13 | GFP quench inactive
N#CC1CCN(c2nc(-c3ccc(Br)cc3)cs2)CC1	none (no result: Rin1-Abl PPI inh)
O=C(NCc1ccccc1)N1CCN(Cc2nc3ccccc3c(=O)[nH]2)CC1	none (no result: Rin1-Abl PPI inh)
Cc1cc(-c2ccccc2)nc(N/N=C/c2ccc(O)cc2O)n1	Rin1-Abl PPI inh 11 | Rin1 Abl conf 11 | GFP quench inactive
Cc1nn(-c2ccccc2)c2c1C(c1ccc(Br)s1)C(C#N)=C(N)O2 (configuration not stated)	none (no result: UHRF1 MBD2 ctr, TDP2 inh, MBD2 inh, LEDGF integ inh)
COCc1cc(CN2CCCC2)c(O)c2ncccc12	Rin1-Abl PPI inh 22 | Rin1 Abl conf inactive | GFP quench inactive
CC(C)c1nc2oc3c(=O)[nH]cnc3c2c2c1CCC2	Rin1-Abl PPI inh 7.8 | Rin1 Abl conf 13 | GFP quench inactive
C[C@H](O)[C@@H]1C(=O)N2CCc3c([nH]c4cccc(-c5ccccc5)c34)[C@@H]2C[C@@H]1N(C)C(=O)Nc1ccccc1	none (no result: Rin1-Abl PPI inh)
CCCCOc1ccc(C(=O)N=c2sccn2C)cc1OC	Rin1-Abl PPI inh 20 | Rin1 Abl conf 12 | GFP quench inactive
N#Cc1cc(F)cc(OC[C@@H](O)CN2CCC(C(O)(c3ccccc3)c3ccccc3)CC2)c1	none (no result: Rin1-Abl PPI inh)
O=C(CC1SCCNC1=O)Nc1ccc(F)c(Cl)c1 (configuration not stated)	Rin1-Abl PPI inh 21 | Rin1 Abl conf 21 | GFP quench inactive | GFP quench dose inactive
Cc1nn(CC(=O)Nc2ccc(C(=O)N3CCCCC3)cc2)c(=O)c2ccccc12	Rin1-Abl PPI inh 12 | Rin1 Abl conf 13 | GFP quench inactive
CCC(=O)OCCCN1CCC2(CCC(c3ccccc3)CC2)C1=O (configuration not stated)	none (no result: Rin1-Abl PPI inh)
Nn1c(SCC(=O)Nc2ccc(C(=O)O)cc2)nnc1-c1ccco1	none (no result: Rin1-Abl PPI inh)
COC(=O)[C@]12C[C@H](CC(=O)N3CCN(C(=O)C4CC4)CC3)C(=O)N(Cc3ccc(Cl)cc3Cl)C1=C[C@H](C(C)C)O[C@@H]2C1CC1	none (no result: Rin1-Abl PPI inh)
CCOc1ccc(-n2c(SCC(=O)Nc3ccc(S(=O)(=O)Nc4nccs4)cc3)nnc2-c2ccc(C(C)(C)C)cc2)cc1	none (no result: Rin1-Abl PPI inh)
CC(C)[C@@H]1OC(=O)[C@@H]2CCCN2C(=O)[C@H](C)OC(=O)[C@H](C)[C@@H](C(C)C)NC(=O)[C@@H]2CCCN2C(=O)[C@H]([C@H](C)Cc2ccccc2)NC(=O)[C@@H]2CCCN2C(=O)[C@@H](C(C)C)N(C)C1=O	none (no result: Rin1-Abl PPI inh)
COc1ccc(NC(=O)Nc2c[nH]c(=O)[nH]c2=O)cc1	none
Cc1ccc(NC(=O)Cc2ccc(F)cc2)c(S(=O)(=O)N2CCOCC2)c1	none (no result: Rin1-Abl PPI inh)
CN(CC(=O)Nc1ccccn1)S(=O)(=O)c1ccc(Cl)cc1	Rin1-Abl PPI inh 36 | Rin1 Abl conf inactive | GFP quench inactive
Cc1cccc(C(=O)N2CCCC(CCC(=O)N3CCN(c4ccccn4)CC3)C2)c1 (configuration not stated)	Rin1-Abl PPI inh 8.8 | Rin1 Abl conf inactive | GFP quench inactive
O=c1nccc(N/N=C/c2ccccc2)[nH]1	Rin1-Abl PPI inh 8.8 | Rin1 Abl conf 20 | GFP quench inactive | GFP quench dose inactive
O=C(c1ccccc1)c1ccc(OCC(O)CN2CCN(S(=O)(=O)N3CCCCC3)CC2)cc1 (configuration not stated)	Rin1-Abl PPI inh 6.7 | Rin1 Abl conf inactive | GFP quench inactive
O=C(Nc1nc2ncccn2c1-c1ccccc1)c1ccccc1	none (no result: Rin1-Abl PPI inh)
CCOC(=O)c1cnc(-n2[nH]c(C)cc2=O)[nH]c1=O	Rin1-Abl PPI inh 14 | Rin1 Abl conf 8.6 | GFP quench 7.8
Cc1cc(Oc2ccc(=O)n(C)n2)nc(SCCOc2ccccc2)n1	Rin1-Abl PPI inh 33 | Rin1 Abl conf inactive | GFP quench inactive
